Source: ChEMBL document CHEMBL1208695, “Propenylamide and propenylsulfonamide cephalosporins as a novel class of anti-MRSA beta-lactams” (Bioorg Med Chem Lett, 2010)
≈ marks a conversion by molar mass, not a printed value.

Assays:
[1] = system: Staphylococcus aureus; assay: Antibacterial activity against Staphylococcus aureus ATCC 25923; assay type: functional
[2] = system: Staphylococcus aureus; assay: Antibacterial activity against Staphylococcus aureus 887 expressing beta-lactamase; assay type: functional
[3] = system: Staphylococcus aureus; assay: Antibacterial activity against beta-lactamase deficient Staphylococcus aureus COL; assay type: functional
[4] = system: Staphylococcus aureus; assay: Antibacterial activity against Staphylococcus aureus COL expressing beta-lactamase; assay type: functional
[5] = system: Streptococcus pneumoniae; assay: Antibacterial activity against Streptococcus pneumoniae R6; assay type: functional
[6] = system: Escherichia coli; assay: Antibacterial activity against Escherichia coli UB1005; assay type: functional
[7] = Inhibition of Staphylococcus epidermidis PBP2
Procedure, shortened: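 Enzyme: purified recombinant PBP2' from Staphylococcus epidermidis, used as the inhibition target.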

[8] = system: Staphylococcus aureus; assay: Antibacterial activity against Staphylococcus aureus COL expressing beta-lactamase in presence of Sulbactam; assay type: functional

SMILES	MIC [1] [µg/mL]	MIC [2] [µg/mL]	MIC [3] [µg/mL]	MIC [4] [µg/mL]	MIC [5] [µg/mL]	MIC [6] [µg/mL]	IC50 [7] [µM]	MIC [8] [µg/mL]
CC1(C)S[C@@H]2[C@H](NC(=O)[C@H](N)c3ccc(O)cc3)C(=O)N2[C@H]1C(=O)O [AMOXICILLIN]	0.25 (≈ 0.684 µM)	32 (≈ 87.6 µM)	32 (≈ 87.6 µM)	> 32	≤ 0.06	8 (≈ 21.9 µM)		
CC(=O)OCC1=C(C(=O)O)N2C(=O)[C@@H](NC(=O)Cc3cccs3)[C@H]2SC1 [CEPHALOTHIN]	0.25 (≈ 0.631 µM)	0.5 (≈ 1.26 µM)	> 32	> 32	0.125 (≈ 0.315 µM)	8 (≈ 20.2 µM)		
CN1CCCC1C(=O)NC/C=C/C1=C(C(=O)O)N2C(=O)[C@@H](NC(=O)CSc3ccc4ccccc4c3)[C@H]2SC1 (stereo partly specified)	0.13 (≈ 0.229 µM)	1 (≈ 1.76 µM)	4 (≈ 7.06 µM)	> 32	0.13 (≈ 0.229 µM)	> 32		1
O=C(CSc1ccc2ccccc2c1)N[C@@H]1C(=O)N2C(C(=O)O)=C(/C=C/CNC(=O)C3CC3)CS[C@H]12	≤ 0.06	0.5 (≈ 0.955 µM)	1 (≈ 1.91 µM)	16 (≈ 30.6 µM)	≤ 0.06	> 32		
Nc1nc(/C(=N/O)C(=O)N[C@@H]2C(=O)N3C(C(=O)O)=C(/C=C/CNS(=O)(=O)c4cccnc4)CS[C@H]23)c(Cl)s1	2 (≈ 3.33 µM)	4 (≈ 6.67 µM)	16 (≈ 26.7 µM)	32 (≈ 53.3 µM)	≤ 0.06	16 (≈ 26.7 µM)	12	
O=C(Cc1ccccc1)N[C@@H]1C(=O)N2C(C(=O)O)=C(/C=C/CNS(=O)(=O)c3ccccc3)CS[C@H]12	0.5 (≈ 0.974 µM)	16 (≈ 31.2 µM)	> 32	> 32	0.13 (≈ 0.253 µM)	> 32		
O=C(CSc1ccc2ccccc2c1)N[C@@H]1C(=O)N2C(C(=O)O)=C(/C=C/CNS(=O)(=O)c3csc(Cl)c3)CS[C@H]12	≤ 0.06	0.5 (≈ 0.786 µM)	1 (≈ 1.57 µM)	16 (≈ 25.1 µM)	≤ 0.06	> 32	2	1
CN1CCCC1C(=O)NC/C=C/C1=C(C(=O)O)N2C(=O)[C@@H](NC(=O)Cc3ccccc3)[C@H]2SC1 (stereo partly specified)	0.25 (≈ 0.516 µM)	8 (≈ 16.5 µM)	> 32	> 32	≤ 0.06	> 32		
O=C(Cc1ccccc1)N[C@@H]1C(=O)N2C(C(=O)O)=C(/C=C/CNS(=O)(=O)c3csc(Cl)c3)CS[C@H]12	0.13 (≈ 0.235 µM)	2 (≈ 3.61 µM)	32 (≈ 57.8 µM)	> 32	≤ 0.06	> 32		

Results, then the compound that gave them:

MIC [1] [µg/mL]	MIC [2] [µg/mL]	MIC [3] [µg/mL]	MIC [4] [µg/mL]	MIC [5] [µg/mL]	MIC [6] [µg/mL]	IC50 [7] [µM]	MIC [8] [µg/mL]	SMILES
≤ 0.06	2 (≈ 3.65 µM)	8 (≈ 14.6 µM)	> 32	≤ 0.06	> 32	22		CCS(=O)(=O)NC/C=C/C1=C(C(=O)O)N2C(=O)[C@@H](NC(=O)CSc3ccc4ccccc4c3)[C@H]2SC1
1 (≈ 1.73 µM)	2 (≈ 3.45 µM)	> 32	> 32	≤ 0.06	1 (≈ 1.73 µM)	235		CO/N=C(\C(=O)N[C@@H]1C(=O)N2C(C(=O)O)=C(/C=C/CNS(=O)(=O)c3cccnc3)CS[C@H]12)c1csc(N)n1
4 (≈ 7.36 µM)	8 (≈ 14.7 µM)	> 32	> 32	≤ 0.06	0.25 (≈ 0.46 µM)	> 500		CO/N=C(\C(=O)N[C@@H]1C(=O)N2C(C(=O)O)=C(/C=C/CNC(=O)c3cccnc3)CS[C@H]12)c1csc(N)n1
0.5 (≈ 0.835 µM)	1 (≈ 1.67 µM)	8 (≈ 13.4 µM)	16 (≈ 26.7 µM)	0.25 (≈ 0.417 µM)	> 32	6		Nc1nc(/C(=N/O)C(=O)N[C@@H]2C(=O)N3C(C(=O)O)=C(/C=C/CNS(=O)(=O)c4ccccc4)CS[C@H]23)c(Cl)s1
≤ 0.06	1 (≈ 1.85 µM)	4 (≈ 7.4 µM)	32 (≈ 59.2 µM)	≤ 0.06	> 32	50	4	CN(C)CC(=O)NC/C=C/C1=C(C(=O)O)N2C(=O)[C@@H](NC(=O)CSc3ccc4ccccc4c3)[C@H]2SC1
0.13 (≈ 0.232 µM)	1 (≈ 1.78 µM)	4 (≈ 7.13 µM)	> 32	≤ 0.06	> 32	31	1	O=C(CSc1ccc2ccccc2c1)N[C@@H]1C(=O)N2C(C(=O)O)=C(/C=C/CNC(=O)c3cccnc3)CS[C@H]12
≤ 0.06	2 (≈ 3.36 µM)	1 (≈ 1.68 µM)	32 (≈ 53.7 µM)	≤ 0.06	> 32	20		O=C(CSc1ccc2ccccc2c1)N[C@@H]1C(=O)N2C(C(=O)O)=C(/C=C/CNS(=O)(=O)c3ccccc3)CS[C@H]12
≤ 0.06		> 32	> 32	≤ 0.06	> 32			O=C(Cc1ccccc1)N[C@@H]1C(=O)N2C(C(=O)O)=C(/C=C/CNC(=O)c3cccnc3)CS[C@H]12
2 (≈ 3.64 µM)	8 (≈ 14.6 µM)	> 32	> 32	≤ 0.06	1 (≈ 1.82 µM)	> 500		CO/N=C(\C(=O)N[C@@H]1C(=O)N2C(C(=O)O)=C(/C=C/CNC(=O)C3CCCN3C)CS[C@H]12)c1csc(N)n1 (stereo partly specified)
